We go through two compounds from ChEMBL document CHEMBL4316642, “Discovery of 1,4-Naphthoquinones as a New Class of Antiproliferative Agents Targeting GPR55” (ACS Med Chem Lett, 2019).

Holding throughout (assay type): cell-based
One series relates to MCF-10A. In words: Cytotoxicity in human MCF10A cells assessed as reduction in cell viability incubated for 24 hrs by MTT assay. In a few lines: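 EC50 from MTT viability after 24 h exposure; values in micromolar, mean of triplicate (n = 3) determinations. MCF10A described as […]; MDA-MB-231 noted as GPR55-overexpressing.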
Series [1] is described as follows: Cytotoxicity in human PBMC assessed as cell viability at 100 uM incubated for 24 to 48 hrs hrs by trypan blue dye exclusion assay. Conditions: PBMC (peripheral blood mononuclear cells), read-out: Activity. In a few lines:
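Peripheral blood mononuclear cells exposed at 100 μM for 24 or 48 h; viability scored by trypan blue dye exclusion, reported as percent viable cells.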

Series [2] concerns the target G-protein coupled receptor 55 (Homo sapiens) (UniProt Q9Y2T6). The series is described as follows: Inverse agonist activity at GPR55 in human MDA-MB-231 cells assessed as reduction in cell viability at 5 uM incubated for 24 hrs by MTT assay. In general terms: Formazan colour is commonly taken as a measure of viable cells.
Series [3] has the same target. The series is described as follows: Inverse agonist activity at GPR55 in human MDA-MB-468 cells assessed as reduction in cell viability at 5 uM incubated for 24 hrs by MTT assay.
The target is the same in series [4]. In words: Inverse agonist activity at GPR55 in human MCF7 cells assessed as reduction in cell viability at 5 uM incubated for 24 hrs by MTT assay.
The target is the same in series [5]. In words: Inverse agonist activity at GPR55 in human T47D cells assessed as reduction in cell viability at 5 uM incubated for 24 hrs by MTT assay.
For series [6] the target is unchanged. In words: Inverse agonist activity at GPR55 in human MDA-MB-231 cells assessed as reduction in cell viability at 5 uM treated 30 mins after 10 uM GPR55 selective antagonist CID16020046 treatment followed by incubation for 24 hrs by MTT assay. The procedure, abridged: (§1)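 Cells pretreated with GPR55 antagonist CID16020046 for 30 min before test compound addition; proliferation compared against DMSO-treated cells.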

The target is the same in series [7]. The series is described as follows: Inverse agonist activity at GPR55 in human MDA-MB-468 cells assessed as reduction in cell viability at 5 uM treated 30 mins after 10 uM GPR55 selective antagonist CID16020046 treatment followed by incubation for 24 hrs by MTT assay. The procedure, abridged: as §1
Series [8] shares this target. In words: Inverse agonist activity at GPR55 in human MCF7 cells assessed as reduction in cell viability at 5 uM treated 30 mins after 10 uM GPR55 selective antagonist CID16020046 treatment followed by incubation for 24 hrs by MTT assay. In a few lines: as §1
For series [9] the target is unchanged. In words: Inverse agonist activity at GPR55 in human T47D cells assessed as reduction in cell viability at 5 uM treated 30 mins after 10 uM GPR55 selective antagonist CID16020046 treatment followed by incubation for 24 hrs by MTT assay.

The source made the active and inactive calls. The rule behind the calls is not given here.

Sequence of G-protein coupled receptor 55 (Homo sapiens) (Q9Y2T6 whole entry): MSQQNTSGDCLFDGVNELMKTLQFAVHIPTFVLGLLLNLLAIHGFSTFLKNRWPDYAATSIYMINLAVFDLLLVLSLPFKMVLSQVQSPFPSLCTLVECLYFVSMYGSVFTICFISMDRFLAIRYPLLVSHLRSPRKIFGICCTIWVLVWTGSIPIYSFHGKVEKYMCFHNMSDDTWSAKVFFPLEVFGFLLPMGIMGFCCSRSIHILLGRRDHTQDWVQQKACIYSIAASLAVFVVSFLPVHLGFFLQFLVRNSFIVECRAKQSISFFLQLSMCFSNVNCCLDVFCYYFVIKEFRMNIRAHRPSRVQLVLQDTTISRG

In general, EC50 refers to the concentration needed to bring the measured effect to its halfway point. In the case of `O=C1C(Cl)=C(N2CCOCC2)C(=O)c2c(O)ccc(O)c21`, the EC50 with MCF-10A was found to be 3.7 µM. Also, the viability at 100 µM in [1] was found to be 70%. Further, the result in [2], in [3] and in series [4] was Active. Further, the result in [5], in series [6], in series [7], in series [8] and in series [9] was inactive.

For `O=C1C(Cl)=C(N2CCCCC2)C(=O)c2c(O)ccc(O)c21`, the 50% effective concentration (EC50) in the series with MCF-10A is 2.5 µM. Also, the viability at 100 µM in [1] came out at 65%.
